Laboratory results taken from PubChem BioAssay.
Active and inactive are the calls of the source.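 Rule for the calls, unless noted: active = inhibition above 20% together with a positive visual image hit; inconclusive = visual image hit but inhibition not above 20%; inactive = no visual image hit.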

Assays:
[1] = inhibitors of TNFa-induced NFkB p65 translocation, primary screen, imaging, HUVEC, MLSMR starter and 10KST1 sets (AID 438); details: HUVEC TNFa-induced p65 nuclear translocation; cell count: measured here: nuclei count (cytotoxicity indicator), at 2.08 µM unless noted; inhibition: at 2 µM, stronger effect = higher value unless noted;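 note: compound added about 3h40 before a 20 min TNFalpha stimulation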;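 for inhibition: signal is the nuclear over cytoplasmic p65 intensity ratio per well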
[2] = inhibitors of E-selectin induction by TNFa, primary screen, imaging, HUVEC, immunofluorescence, MLSMR starter and 10KST1 sets (AID 487;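 active = visually confirmed hit in the image check and inhibition above 20%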;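 for inhibition: signal is fraction of cell area covered by stained E-selectin grains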;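 for nuclei count: 100% = median nuclei count of all wells on the same plate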); details: HUVEC TNFalpha-induced E-selectin immunofluorescence imaging, at 2 µM; inhibition: stronger effect = higher value; nuclei count: measured here: cell number, toxicity
[3] = DUSP6 inhibitors restoring Erk phosphorylation by chemical complementation, primary imaging in DUSP6-transfected HeLa (AID 609;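 active = compounds giving at least 50% inhibition in the cell-based MKP-3 phosphatase rescue imaging test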;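 for inhibition: phospho-Erk level distribution per well compared with pooled transfected vehicle control wells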); details: HeLa MKP-3 transfected, phospho-Erk imaging KS statistic, at 10 µM
[4] = molecular target: Dual specificity protein phosphatase 6 (Homo sapiens) (UniProt Q16828); experiment: as above; details: HeLa MKP-3 transfected, phospho-Erk imaging KS statistic, at 10 µM, stronger effect = higher value
[5] = molecular target: Voltage-gated potassium channel subunit beta-2 (Rattus norvegicus) (UniProt P62483); experiment: KvBeta enzyme negative modulators, primary screen, biochemical, NADPH fluorescence (AID 622;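 active = fluorescence slope higher than the sample average by over 3 SD, cut at about -0.22 in these data, passing the limit was not always enough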;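 note: slope of raw intensity against log time taken from 70 to 1610 s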); details: recombinant KvBeta, 4-cyanobenzaldehyde reduction, at 10 µM, stronger effect = higher value
[6] = molecular target: Voltage-gated potassium channel subunit beta-2 (Rattus norvegicus) (UniProt P62483); experiment: KvBeta positive modulators, primary screen, biochemical, NADPH fluorescence (AID 623;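 active = NADPH fluorescence slope more negative than the mean of all samples by about 3 SD, 99.7% confidence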;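 note: fluorescence intensity change per second fitted from 20 to 320 s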); details: Recombinant KvBeta, NADPH fluorescence decrease slope, 10 min; at 10 µM; stronger effect = lower value
[7] = molecular target: Alpha-2C adrenergic receptor (Homo sapiens) (UniProt P18825); experiment: modulators of alpha2C/GIRK thallium flux, primary screen, cell-based, HEK293 alpha2C/GIRK1/2 (AID 624;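 active = fluorescence slope after compound addition differing from the mean of all screened samples at 99.7% confidence, in either direction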;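 note: slope of fluorescence ratio to pre-addition baseline per second over 15 to 24 s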); details: thallium flux BTC fluorescence, at 10 µM, actives lie on both sides
[8] = inhibitors of larval lipid processing in zebrafish, primary screen, whole organism, PED6 fluorescence, gall bladder and intestine (AID 686;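 active = a full or partial loss of lipid-probe fluorescence in the fish gall bladder, intestine or both, judged by eye; inactive = no fluorescence loss, or compound toxic to the fish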;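 note: larvae 5 to 7 days old with five fish per well; signal comes from phospholipase A2 cleavage of quenched PED6 carried via bile; overnight exposure to compound and PED6 before scoring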); details: Zebrafish larvae PED6 lipid processing, fluorescence scoring
Method in brief: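 Also added: quenched phospholipase substrate PED6, 100 nM final, ingested by larvae; System: zebrafish larvae, 5-7 d; Quantity: 5 larvae per well; Compound: 20 µM single dose; Schedule: overnight compound and PED6 incubation; Read-out: visual per-well fluorescence inhibition score; Measured by: By-eye fluorescence microscopy; Medium: E3.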

[9] = inhibitors of Chlamydomonas gravitaxis, primary screen, whole organism, Chlamydomonas reinhardtii, WT vs cilia-less mutant, absorbance, 96-well (AID 463189;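 active = inhibition at or above 50% relative to wild type and mutant plate controls; inactive = inhibition below 50%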;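 note: 0% = wild type cc124 cells in DMSO and 100% = ciliumless bld1 mutant cells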); details: OD600 absorbance, 2 days, at 10 µM, stronger effect = higher value
[10] = measured here: cell density z-score
[11] = measured here: nuclear c-Myc green intensity z-score
[12] = measured here: nuclear pErk red intensity z-score, stronger effect = higher value

Sequence of Dual specificity protein phosphatase 6 (Homo sapiens) (Q16828 whole entry, looked up): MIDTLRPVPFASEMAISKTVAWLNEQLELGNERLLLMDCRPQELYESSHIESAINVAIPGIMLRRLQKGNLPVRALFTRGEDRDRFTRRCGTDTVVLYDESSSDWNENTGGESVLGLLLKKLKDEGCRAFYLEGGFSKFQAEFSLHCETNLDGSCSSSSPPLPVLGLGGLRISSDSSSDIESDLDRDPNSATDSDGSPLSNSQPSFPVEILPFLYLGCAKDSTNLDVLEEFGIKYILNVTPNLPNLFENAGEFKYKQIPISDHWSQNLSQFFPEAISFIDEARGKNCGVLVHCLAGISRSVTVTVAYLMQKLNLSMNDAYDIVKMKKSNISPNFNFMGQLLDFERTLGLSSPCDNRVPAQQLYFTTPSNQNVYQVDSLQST
Sequence of Alpha-2C adrenergic receptor (Homo sapiens) (P18825 whole entry, looked up): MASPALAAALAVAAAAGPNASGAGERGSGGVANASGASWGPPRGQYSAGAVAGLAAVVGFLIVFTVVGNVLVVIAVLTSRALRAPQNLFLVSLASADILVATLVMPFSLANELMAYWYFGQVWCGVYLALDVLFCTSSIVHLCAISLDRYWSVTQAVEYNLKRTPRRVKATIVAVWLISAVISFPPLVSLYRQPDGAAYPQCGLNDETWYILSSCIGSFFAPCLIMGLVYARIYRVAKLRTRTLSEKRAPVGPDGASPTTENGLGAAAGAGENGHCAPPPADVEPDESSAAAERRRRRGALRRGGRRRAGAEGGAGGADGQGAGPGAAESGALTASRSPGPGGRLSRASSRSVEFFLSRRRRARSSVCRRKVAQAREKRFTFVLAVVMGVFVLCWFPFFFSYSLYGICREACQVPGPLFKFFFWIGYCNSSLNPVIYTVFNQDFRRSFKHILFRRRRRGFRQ
Sequence of Voltage-gated potassium channel subunit beta-2 (Rattus norvegicus) (P62483 whole entry, looked up): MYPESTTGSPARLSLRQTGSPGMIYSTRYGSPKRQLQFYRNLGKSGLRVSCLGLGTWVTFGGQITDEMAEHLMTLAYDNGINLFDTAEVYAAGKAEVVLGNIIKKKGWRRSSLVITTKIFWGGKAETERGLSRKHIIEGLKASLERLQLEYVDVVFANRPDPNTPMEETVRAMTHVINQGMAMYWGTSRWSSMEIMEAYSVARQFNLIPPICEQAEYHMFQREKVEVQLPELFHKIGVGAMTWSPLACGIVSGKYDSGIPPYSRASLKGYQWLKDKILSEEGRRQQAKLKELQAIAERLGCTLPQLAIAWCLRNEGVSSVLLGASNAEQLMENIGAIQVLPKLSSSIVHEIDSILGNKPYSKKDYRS

Row | Compound | cell count [1] | inhibition [1] | inhibition [2] | nuclei count [2] | z-score [3, 10] | z-score [3, 11] | z-score [3, 12] | inhibition [4] | fluorescence slope [5] | NADPH fluorescence slope [6] | slope [7] | outcome [8] | inhibition [9]
1 | CCN(CC)CCN=Cc1c(O)n(CCc2ccccc2)c(=O)[nH]c1=O | 479 | 7.8% (inactive) | -1.8% (inactive) | 88.8% | 0.714 | -0.47 | -1.29 | 28% (inactive) | -0.368 (inactive) | 9.5e-06 (inactive) | 0.00625 (inactive) | inactive | -6.45% (inactive)
2 | CCOC(=O)[C@@]1(C#N)[C@@H]2C=CC(C(N)=O)=CN2[C@@H](C(N)=O)[C@@H]1c1cccc(Cl)c1 | 359 | -11.1% (inactive) | -137% (inactive) | 133% | 1.68 | -1.47 | -0.2 | 11.4% (inactive) | -0.368 (inactive) | -1e-05 (inactive) | 0.00498 (inactive) | inactive | 24.1% (inactive)
3 | COc1cc2[nH]c(=O)n(-c3cccc(Cl)c3)c(=O)c2cc1OC | 636 | -0.6% (inactive) | -128% (inactive) | 159% | 0.96 | -1.11 | 1.07 | -1.12% (inactive) | -0.467 (inactive) | -0.000203 (inactive) | 0.00492 (inactive) | inactive | -6.85% (inactive)
4 | CCCCc1nc2ccccc2c(=O)n1-c1ccccc1O | 619 | -3.2% (inactive) | -6.5% (inactive) | 178% | -0.399 | 0.344 | 1.46 | -4.78% (inactive) | -0.36 (inactive) | 5.8e-06 (inactive) | 0.00524 (inactive) | inactive | 2.52% (inactive)
5 | CCCCOCCCn1c(N)c(C(=O)OC(C)COC)c2nc3ccccc3nc21 (stereo not given) | 572 | -16.3% (inactive) | -75.8% (inactive) | 146% | 0.315 | -0.916 | -1.54 | 11.9% (inactive) | -0.0435 (inactive) | -1e-05 (inactive) | 0.00527 (inactive) | inactive | 21% (inactive)
6 | CN1CCc2nc(SCC(=O)OC(C)(C)C)c(C#N)cc2C1 | 606 | -21.6% (inactive) | -56.3% (inactive) | 178% | -1.57 | -0.211 | 0.501 | 16% (inactive) | -0.316 (inactive) | -4.7e-05 (inactive) | 0.00437 (inactive) | inactive | 102% (active)
7 | CCOc1ccccc1-n1c(O)c(C=Nc2ccc(N(CC)CC)cc2)c(=O)[nH]c1=O | 588 | -15.7% (inactive) | -43.1% (inactive) | 85.2% | 2.24 | -1.62 | -0.873 | 6.04% (inactive) | -0.43 (inactive) | -9.6e-06 (inactive) | 0.0078 (inactive) | inactive | 7.21% (inactive)
8 | CCOCCN1CCC(OC(C)=O)C(C)C1 (stereo not given) | 461 | -0.9% (inactive) | -83.1% (inactive) | 115% | -0.179 | -1.35 | -0.74 | -6.86% (inactive) | -0.51 (inactive) | -0.000103 (inactive) | 0.00675 (inactive) | inactive | -15.8% (inactive)
9 | OC(Cc1ccccc1)(c1ccccc1)C1CN2CCC1CC2 (stereo not given) | 556 | -8.4% (inactive) | -124% (inactive) | 130% | 0.0962 | 1.34 | 0.286 | 1.98% (inactive) | -0.512 (inactive) | -2.1e-05 (inactive) | 0.00546 (inactive) | inactive | 0.812% (inactive)
10 | O=c1[nH]c2ccccc2c(=O)n1-c1cccc(Cl)c1 | 545 | -5.4% (inactive) | 40% (inactive) | 129% | -1.11 | 2.35 | 0.728 | -18.6% (inactive) | -0.461 (inactive) | -7e-06 (inactive) | 0.00622 (inactive) | inactive | 11.1% (inactive)
11 | O=c1[nH]c(O)c(C=NC2CCN(Cc3ccccc3)CC2)c(=O)[nH]1 | 422 | 0.5% (inactive) | -125% (inactive) | 167% | 0.26 | -1.34 | -0.141 | 4.25% (inactive) | -0.409 (inactive) | -7.4e-05 (inactive) | 0.00643 (inactive) | inactive | -1.61% (inactive)
12 | CN(C)CCc1nn[nH]n1 | 586 | -12.8% (inactive) | -15.2% (inactive) | 115% | -0.419 | 0.458 | 0.261 | 1.75% (inactive) | -0.47 (inactive) | -0.000339 (inactive) | 0.00441 (inactive) | inactive | 25.8% (inactive)
13 | CC(=NCCO)c1c(O)n(C)c(=O)n(C)c1=O | 608 | -15.1% (inactive) | -3.1% (inactive) | 90.8% | 2.05 | -1.46 | -1.21 | 31% (inactive) | -0.432 (inactive) | -4.7e-06 (inactive) | 0.00689 (inactive) | inactive | -8.68% (inactive)
14 | COc1ccc(Cn2c(O)c(C=NCCCn3ccnc3)c(=O)[nH]c2=O)cc1 | 466 | -0.7% (inactive) | 54% (inactive) | 81.9% | -1.17 | 0.328 | 0.929 | 4.25% (inactive) | -0.443 (inactive) | -1.5e-05 (inactive) | 0.00461 (inactive) | inactive | -4.22% (inactive)
15 | CC(=C1C(=O)c2ccccc2C1=O)N1CCN(CCN=Cc2c(O)n(C)c(=O)n(C)c2=O)CC1 | 584 | -2.8% (inactive) | -90.4% (inactive) | 138% | -0.147 | 0.321 | 0.747 | 1.98% (inactive) | -0.482 (inactive) | -2e-05 (inactive) | 0.00537 (inactive) | inactive | 18.5% (inactive)
16 | CCN(CC)c1ccc(N=Cc2c(O)n(-c3cc(OC)ccc3OC)c(=O)[nH]c2=O)cc1 | 462 | 2.1% (inactive) | -25.3% (inactive) | 172% | -0.53 | 0.14 | 0.193 | 16.8% (inactive) | -0.37 (inactive) | -5.8e-05 (inactive) | 0.00328 (inactive) | inactive | 34.9% (inactive)
17 | CNCCc1nc(N)n[nH]1 | 570 | -4.9% (inactive) | -160% (inactive) | 139% | 1.42 | -0.447 | -0.807 | 27.8% (inactive) | -0.507 (inactive) | -4.4e-05 (inactive) | 0.00445 (inactive) | inactive | 24% (inactive)
18 | CCOc1ccccc1-n1c(O)c(C=Nc2c(C)n(C)n(-c3ccccc3)c2=O)c(=O)[nH]c1=O | 629 | -13.3% (inactive) | -48.3% (inactive) | 148% | 1.53 | -0.137 | 0.143 | 22.7% (inactive) | -0.432 (inactive) | -4.9e-06 (inactive) | 0.00796 (inactive) | inactive | 0.366% (inactive)
19 | COc1cccc(-n2c(O)c(C=NCCN3CCOCC3)c(=O)[nH]c2=O)c1 | 512 | -1.1% (inactive) | -10.1% (inactive) | 92.8% | -1.1 | 2.1 | 0.315 | -5.26% (inactive) | -0.386 (inactive) | -1.1e-05 (inactive) | 0.00613 (inactive) | inactive | -13% (inactive)
20 | COc1ccc(Cn2c(O)c(C=NCCN3CCOCC3)c(=O)[nH]c2=O)cc1 | 587 | -0.9% (inactive) | 36.9% (inactive) | 166% | 0.642 | -0.606 | -0.227 | 19.3% (inactive) | -0.342 (inactive) | -2.7e-06 (inactive) | 0.00514 (inactive) | inactive | -7.73% (inactive)
